# Published values collected from several papers.
# Technique: competition with immobilised ligand
# RPS6KA5 N-terminal kinase domain: Ribosomal protein S6 kinase alpha-5, N-terminal kinase domain (RPS6KA5, Homo sapiens, UniProt O75582)
# RPS6KA5 C-terminal kinase domain: Ribosomal protein S6 kinase alpha-5, C-terminal kinase domain (RPS6KA5, Homo sapiens, UniProt O75582)
target,effect on,concentration,remaining binding,Compound
RPS6KA5 N-terminal kinase domain,binding,1 µM,96%,O=C(Nc1c[nH]nc1C(=O)NC1CCNCC1)c1cc(F)cc(F)c1
RPS6KA5 C-terminal kinase domain,binding,10 µM,100%,c1cncc(-c2cccc(Nc3nccc(NC4CCCCC4)n3)c2)c1
RPS6KA5 C-terminal kinase domain,binding,1 µM,96%,Cc1cnc(Nc2ccc(C(=O)N3CCC(N4CCCC4)CC3)cc2)nc1-c1cc2ccccc2s1
RPS6KA5 C-terminal kinase domain,cell-free assay,1 µM,68%,CCC(=O)N[C@H]1CC[C@@H](C(=O)N(C)c2ccc(-c3nc4ccccc4o3)cc2)C1
RPS6KA5 N-terminal kinase domain,binding,1 µM,100%,O=C(c1ccc(Nc2nccc(-c3cc4ccccc4s3)n2)cc1)N1CCC(N2CCCC2)CC1
RPS6KA5 C-terminal kinase domain,binding,1 µM,100%,COc1cnc(Nc2cccc(S(N)(=O)=O)c2)nc1N1CCN(c2ccccc2)C(=O)C1
RPS6KA5 N-terminal kinase domain,binding,1 µM,100%,O=C(c1ccc(Nc2ncc(Cl)c(-c3cc4ccccc4s3)n2)cc1)N1CCC(N2CCCC2)CC1
RPS6KA5 C-terminal kinase domain,binding,1 µM,98%,CN(C)c1nccc(-c2cnn3ncccc23)n1
RPS6KA5 C-terminal kinase domain,binding,1 µM,54%,O=C(NCCCN1CCOCC1)c1ccc(Nc2ncc(Cl)c(-c3ccc(Cl)s3)n2)cc1
RPS6KA5 N-terminal kinase domain,cell-free assay,1 µM,100%,O=C(Nc1cccnn1)N1CC(C/C=C/c2cncc(Oc3ccc(C(F)(F)F)cn3)n2)C1
RPS6KA5 C-terminal kinase domain,binding,1 µM,100%,C=CC(=O)N1CCC(C(=O)NCC(=O)N2CCN(c3nc(-c4cnc(N)nc4C(F)F)nc(N4CCOCC4)n3)CC2)CC1
RPS6KA5 C-terminal kinase domain,binding,1 µM,100%,CCN1CCN(Cc2ccc(C(=O)Nc3ccc(C)c(Oc4ccc5c(c4)CC(=O)N5)c3)cc2C(F)(F)F)CC1
RPS6KA5 C-terminal kinase domain,binding,1 µM,94%,O=C(NCC1CCOCC1)c1n[nH]cc1NC(=O)c1c(F)cccc1F
RPS6KA5 N-terminal kinase domain,binding,1 µM,100%,CN(CCCC(F)(F)F)c1nccc(-c2cnn3ncccc23)n1
RPS6KA5 C-terminal kinase domain,binding,1 µM,88%,O=c1nc(-c2ccccn2)sc2ccccc12
RPS6KA5 N-terminal kinase domain,binding,1 µM,100%,CNC(=O)[C@@H]1CC[C@@H](n2c(-c3ccc4cnccc4c3)nc3ccc(C(=O)NCc4cccc(C(N)=O)c4)cc32)C1
RPS6KA5 N-terminal kinase domain,binding,1 µM,100%,F[C@@H]1CCN(c2nccc(-c3cnn4ncccc34)n2)C1
RPS6KA5 C-terminal kinase domain,binding,1 µM,97%,COc1cnc(Nc2cccc(S(N)(=O)=O)c2)nc1N1CCN(c2ccccc2)CC1
RPS6KA5 N-terminal kinase domain,binding,1 µM,93%,Nc1ncc2c(n1)-c1c([nH]c3ccc(C#CC4CC4)cc13)CCCC2
RPS6KA5 C-terminal kinase domain,binding,1 µM,100%,CN(C)c1nccc(-c2cnc3ncccn23)n1
RPS6KA5 N-terminal kinase domain,cell-free assay,0.1 µM,76%,Cn1nc(C(=O)NCc2ccc(C(=O)O)cc2)cc1-c1ccc2[nH]ccc2c1
RPS6KA5 N-terminal kinase domain,binding,1 µM,70%,C[C@@H]1CCN(c2nccc(-c3cnn4ncccc34)n2)C1
RPS6KA5 N-terminal kinase domain,cell-free assay,1 µM,100%,CC(=O)N1CCC(c2ccc(C(=O)NC3=NCCN3)cc2C(F)(F)F)CC1
RPS6KA5 C-terminal kinase domain,binding,1 µM,100%,N[C@@H]1CCN(c2nccc(-c3cnn4ncccc34)n2)C1
RPS6KA5 N-terminal kinase domain,binding,0.1 µM,95%,C[C@@H](c1ccc(-n2cnc3c(N)ncnc32)cc1)N1CCc2nn(C)c(Cc3ccccc3)c2C1=O
RPS6KA5 N-terminal kinase domain,binding,1 µM,100%,O=C(NCCCN1CCOCC1)c1ccc(Nc2nccc(-c3cc4ccccc4s3)n2)cc1
RPS6KA5 C-terminal kinase domain,cell-free assay,1 µM,100%,O=C(O)c1cc(-c2ccc(C3CCNCC3)cc2)c2ccc(-c3ccc(C(F)(F)F)cc3)cc2c1
RPS6KA5 N-terminal kinase domain,cell-free assay,5 µM,91%,COc1ncc2cc3ccccc3nc2c1C#N
RPS6KA5 N-terminal kinase domain,cell-free assay,1 µM,85%,CN([C@@H]1CCc2c(CC(=O)O)c3cc(S(C)(=O)=O)ccc3n2C1)S(=O)(=O)c1ccc(F)cc1
RPS6KA5 C-terminal kinase domain,binding,1 µM,100%,Cc1cnn2ncc(-c3ccnc(N(C)C)n3)c2c1
RPS6KA5 N-terminal kinase domain,binding,1 µM,100%,O=C(c1ccc(Nc2ncc(Cl)c(-c3ccc(Cl)s3)n2)cc1)N1CCC(N2CCCC2)CC1
RPS6KA5 N-terminal kinase domain,cell-free assay,0.1 µM,100%,Cc1c[nH]c2nccc(Oc3c(F)cc(Nc4cc(Cl)nc(N)n4)cc3F)c12
